Experimental data: ChEMBL document CHEMBL1275527, “A nonsense mutation in the ERG6 gene leads to reduced susceptibility to polyenes in a clinical isolate of Candida glabrata” (2008)
Converted amounts (≈) assume the structure as drawn. The source made the active and inactive calls. No cut-off for these calls is given here.

Assays:
Nakaseomyces glabratus [1] = experiment: Antifungal activity against Candida glabrata isolate 21229 with missense mutation in ERG6 gene at 2 mM; assay type: functional, organism-based
Procedure, shortened: (§1)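 Compound incorporated at 2 mM into YEPD agar. Cell suspensions at 10^7 down to 10^3 cells per ml were spotted at 10 µl each, dried and incubated 48 h at 37°C. Growth was compared with spots on YEPD agar without inhibitor.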

Nakaseomyces glabratus [2] = experiment: Antifungal activity against Candida glabrata isolate 21230 at 2 mM; assay type: functional, organism-based; procedure, shortened: as §1
Nakaseomyces glabratus [3] = experiment: Antifungal activity against wild-type Candida glabrata isolate 21231 by Etest method; assay type: functional
Nakaseomyces glabratus [4] = experiment: Antifungal activity against wild-type Candida glabrata isolate 21231 by disk diffusion method; assay type: functional
Nakaseomyces glabratus [5] = experiment: Antifungal activity against Candida glabrata isolate 21230C by disk diffusion method; assay type: functional
Procedure, shortened: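 The strain is the ura3 derivative of clinical isolate 21230 complemented with a centromeric plasmid carrying wild-type ERG6, tested as for the parent isolate. Isolates were maintained on YEPD agar.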

Nakaseomyces glabratus [6] = experiment: Antifungal activity against Candida glabrata isolate 21230 with silent mutation in ERG4, ERG5 genes and nonsense mutation in ERG6 gene by Etest method; assay type: functional
Nakaseomyces glabratus [7] = experiment: Antifungal activity against Candida glabrata isolate 21230 with silent mutations in ERG4, ERG5 genes and nonsense mutation in ERG6 gene by disk diffusion method; assay type: functional

Row | Compound | Activity (Nakaseomyces glabratus [1]) | Activity (Nakaseomyces glabratus [2]) | MIC (Nakaseomyces glabratus [3]) [µg/mL] | inhibition zone (IZ) (Nakaseomyces glabratus [4]) [mm] | inhibition zone (IZ) (Nakaseomyces glabratus [5]) [mm] | MIC (Nakaseomyces glabratus [6]) [µg/mL] | inhibition zone (IZ) (Nakaseomyces glabratus [7]) [mm]
1 | Cn1c(=O)c2c(ncn2C)n(C)c1=O | Active | Active | – | – | – | – | –
2 | C[C@@H]1[C@H](O)[C@@H](C)/C=C/C=C/C=C/C=C/C=C/C=C/C=C/[C@H](O[C@@H]2O[C@H](C)[C@@H](O)[C@H](N)[C@@H]2O)C[C@@H]2O[C@](O)(C[C@@H](O)C[C@@H](O)[C@H](O)CC[C@@H](O)C[C@@H](O)CC(=O)O[C@H]1C)C[C@H](O)[C@H]2C(=O)O [AMPHOTERICIN B] | – | – | 0.047 (≈ 0.0509 µM) | 27 | 29 | 0.125 (≈ 0.135 µM) | 13
3 | CC(=O)N1CCN(c2ccc(OCC3COC(Cn4ccnc4)(c4ccc(Cl)cc4Cl)O3)cc2)CC1 (stereo not drawn) [KETOCONAZOLE] | – | – | 0.19 (≈ 0.358 µM) | 33 | – | 0.064 (≈ 0.12 µM) | 43
4 | NYSTATIN | – | – | – | 31 | – | – | 19
5 | Clc1ccc(COC(Cn2ccnc2)c2ccc(Cl)cc2Cl)c(Cl)c1 (stereo not drawn) [MICONAZOLE] | – | – | – | 21 | – | – | 29
6 | OC(Cn1cncn1)(Cn1cncn1)c1ccc(F)cc1F [FLUCONAZOLE] | – | – | 6 (≈ 19.6 µM) | 21 | – | 1 (≈ 3.27 µM) | 29
7 | Clc1ccc(COC(Cn2ccnc2)c2ccc(Cl)cc2Cl)cc1 (stereo not drawn) [ECONAZOLE] | – | – | – | 25 | – | – | 35
8 | C[C@@H](c1ncncc1F)[C@](O)(Cn1cncn1)c1ccc(F)cc1F [VORICONAZOLE] | – | – | – | 30 | – | – | 39
